# Screening data deposited in PubChem by Johns Hopkins Ion Channel Center.
# In the library only some 2.3% were active in any assay of this set; here they are far more common.
# TRPC6 activator: activators of mouse TRPC6 channel. Q61143. HEK293-TRPC6 membrane potential dye fluorescence; stronger effect = higher value. B-score at 10 µM. hit rate 0.13% among 310,000. AID 2550;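 active means B-score of the integrated fluorescence ratio above library mean plus 3 SD, and starting fluorescence ratio within library mean plus 5 SD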;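 further: higher score means more depolarization so channel activation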
# TRPC4 PAM: allosteric potentiators of mouse TRPC4 channel. B-score at 10 µM. HEK293 TRPC4beta/mu-opioid, DAMGO EC20, Fluo-4 Ca2+ flux; stronger effect = higher value. hit rate 0.42% among 310,000;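 active means B-score of calcium response area above 5 SD of library B-scores, with initial fluorescence ratio within 5 SD of library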;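 further: B-score of integrated fluorescence ratio over time as area under calcium response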
# Target sequence (Q9QUQ5 whole entry, looked up): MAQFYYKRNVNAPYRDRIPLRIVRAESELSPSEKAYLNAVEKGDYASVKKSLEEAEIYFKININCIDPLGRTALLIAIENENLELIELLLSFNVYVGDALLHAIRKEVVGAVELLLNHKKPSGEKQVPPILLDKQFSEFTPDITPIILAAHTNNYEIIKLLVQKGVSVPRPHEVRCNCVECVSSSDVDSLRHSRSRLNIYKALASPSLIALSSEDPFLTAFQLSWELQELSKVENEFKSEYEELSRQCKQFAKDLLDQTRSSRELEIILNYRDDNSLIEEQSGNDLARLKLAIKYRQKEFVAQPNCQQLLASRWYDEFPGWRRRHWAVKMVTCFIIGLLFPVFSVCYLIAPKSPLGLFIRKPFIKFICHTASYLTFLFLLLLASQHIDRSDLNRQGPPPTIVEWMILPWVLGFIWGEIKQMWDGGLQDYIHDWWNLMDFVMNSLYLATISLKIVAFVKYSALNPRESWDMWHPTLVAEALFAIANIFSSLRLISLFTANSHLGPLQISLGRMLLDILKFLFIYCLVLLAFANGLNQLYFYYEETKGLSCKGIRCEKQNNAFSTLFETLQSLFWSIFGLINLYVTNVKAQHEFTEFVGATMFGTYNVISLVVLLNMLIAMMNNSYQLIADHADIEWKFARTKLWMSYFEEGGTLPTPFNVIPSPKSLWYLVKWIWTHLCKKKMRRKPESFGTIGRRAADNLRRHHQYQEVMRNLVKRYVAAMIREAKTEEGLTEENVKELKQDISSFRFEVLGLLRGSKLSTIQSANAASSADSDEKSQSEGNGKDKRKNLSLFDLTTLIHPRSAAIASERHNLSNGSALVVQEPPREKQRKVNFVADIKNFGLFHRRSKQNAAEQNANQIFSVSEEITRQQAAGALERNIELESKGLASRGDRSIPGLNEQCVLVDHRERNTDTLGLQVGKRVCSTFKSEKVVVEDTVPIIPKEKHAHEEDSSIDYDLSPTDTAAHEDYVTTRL
# TRPC6 inhibitor: blocks the mouse TRPC6 cation channel; HEK293-TRPC6, membrane potential dye, ACh-evoked depolarization; stronger effect = lower value; B-score at 10 µM; hit rate 1.1% among 310,000; AID 2553; Q61143;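 active means B-score under library mean minus 3 SD, initial fluorescence not abnormally high, positive integrated signal ratio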;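 further: B-score derived from integrated fluorescence ratio over the kinetic read; more negative B-score means stronger inhibition of depolarization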
# TRPC4 block: inhibitors of mouse TRPC4 channel; Q9QUQ5; HEK293 TRPC4beta/mu-opioid, DAMGO-evoked Fluo4 calcium flux; stronger effect = lower value; B-score at 10 µM; hit rate 0.39% among 300,000; AID 2247;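 active means B-score over 3 SD under the library average, no early fluorescence shift, positive overall ratio signal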
#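 Material: HEK293 cells with stable TRPC4beta plus mu-opioid receptor expression / Probe or stimulus: DAMGO in two steps, submaximal then maximal / Compound: single concentration per test compound / Technique: kinetic Fluo4 fluorescence imaging of calcium influx / Read-out: per-well B score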
# TRPC4 agonist: opens the mouse TRPC4 cation channel. Q9QUQ5. HEK293 TRPC4beta/mu-opioid, Fluo4 calcium fluorescence; stronger effect = higher value. B-score at 10 µM. hit rate 0.49% among 310,000;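 active means B-score above 5 SD of library B-scores, and initial fluorescence ratio not above library mean plus 5 SD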;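 further: positive B-score marks a calcium rise read as TRPC4 activation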
#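 System: HEK293 cells stably co-expressing mouse TRPC4beta and mu-opioid receptor; Schedule: Fluo4 dye loading 45 min at room temperature, 110 s recording; Detection: Fluo4 fluorescence, kinetic; Evaluation: B-scored integrated calcium fluorescence ratio; Controls: buffer (low) and maximal DAMGO (high).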
# Starred values were filed as active, the others as inactive; i = inactive; nt = no result given.
SMILES,TRPC6 activator,TRPC4 PAM,TRPC6 inhibitor,TRPC4 block,TRPC4 agonist
CCOc1cc(/C=N/NC(=O)CN2CCCCC2)ccc1OCc1cccc(Cl)c1,i,11*,i,i,i
COC(=O)c1ccc(Nc2cc(C)nc3ccccc23)cc1,i,i,i,-6*,i
O=C(C[n+]1cc(-c2ccccc2)n2c1CCC2)N1c2ccccc2Sc2ccccc21,i,i,-5.46*,i,i
c1ccc(CC2CCN(C3=Nc4cccc5cccc3c45)CC2)cc1,i,i,-6.11*,i,i
O=C(O)c1ccc(N/N=C/c2ccc(-c3cccc(Cl)c3)o2)cc1,i,i,i,-6*,i
COc1cccc2c1OCC(C(=O)Nc1nccs1)=C2,i,i,i,i,i
C=CCSc1nnc2n(-c3ccccc3OC)c(=O)c3c4c(sc3n12)CCC4,i,i,i,-6*,i
O=C(NC1CCCCCCC1)c1ccc(Br)o1,i,i,i,i,i
COc1ccc(CCNC(=O)Cn2cnc3c(cnn3C(C)(C)C)c2=O)cc1OC,i,26*,i,i,i
O=C(CN(c1ccc(F)cc1)S(=O)(=O)c1ccccc1)N1CCOCC1,i,i,i,i,i
CCN(CC)CCN(C(=O)c1ccc(C(=O)c2ccccc2)cc1)c1nc2c(OC)cccc2s1,i,i,i,i,i
Cc1ccc(C)c(SCC(=O)Nc2oc(C)c3c(C)n[nH]c(=O)c23)c1,i,i,i,i,i
CCOC(=O)C1=C(C)N=c2s/c(=C/c3cccc([N+](=O)[O-])c3O)c(=O)n2C1c1ccc(OC)cc1OC (stereo not drawn),i,i,-5.25*,i,i
COc1cccc(C(=O)N(c2ccccc2)C2C=CS(=O)(=O)C2)c1 (stereo not drawn),i,i,i,i,i
O=C(COC(=O)c1cc(Br)ccc1Cl)NC1CCCC1,i,i,i,i,i
Cc1nc(C)c(-c2ccc(SCc3ccccc3C)nn2)s1,i,i,i,i,i
CN1CCN(CCOc2cccc(Cl)c2)CC1,i,14*,i,i,i
O=C(Nc1ccc(F)cc1)Nc1ccccc1C(=O)NCCN1CCNC1=O,i,i,i,i,i
CCOC(=O)C1=C(C)N(c2ccccc2)C(=O)NC1c1cccc([N+](=O)[O-])c1 (stereo not drawn),i,15*,i,i,i
CCCNC(=O)c1nnsc1S(=O)c1ccc(Cl)cc1 (stereo not drawn),i,i,i,-6*,i
CCOC(=O)c1cnc2ccc(OCC)cc2c1NCc1cccnc1,i,i,i,i,i
COc1ccc(CNCCC(c2ccc(F)cc2)c2ccc(OC(C)C)cc2)cc1OC (stereo not drawn),i,i,i,i,46*
Cc1ccsc1C(=O)N1CCCC(CCC(=O)NCc2ccc(F)c(F)c2)C1 (stereo not drawn),i,i,i,i,i
Fc1ccc(Nc2ncnc3sc4c(c23)CCC4)cc1,i,66*,i,i,i
Cc1ccc(Sc2ccc(CO)cc2[N+](=O)[O-])cc1,i,i,i,-7*,i
SMILES,TRPC6 activator,TRPC4 PAM,TRPC6 inhibitor,TRPC4 block,TRPC4 agonist
COc1ccc(C(CNCC(O)COc2c(C)ccc(C)c2C)N(C)C)cc1 (stereo not drawn),i,i,i,i,68*
O=c1cc(-c2ccccc2Cl)oc2c(NS(=O)(=O)c3cc(Cl)cc(Cl)c3O)ccc(O)c12,i,i,i,nt,120*
C=CCc1ccccc1OCC(CN1CCCCC1)OC(C)=O (stereo not drawn),i,i,i,-6*,i
COc1ccc(Cl)cc1NC(=O)CCN1CCN(Cc2ccccc2)CC1,i,i,i,i,i
O=C(CSc1nnc(-c2ccc(Br)cc2)n1CCc1ccccc1)NC1CCS(=O)(=O)C1 (stereo not drawn),i,i,i,i,i
CCCn1c(=O)c(C(=O)NNC(=O)c2ccccc2Cl)c(O)c2ccccc21,i,i,i,i,48*
COc1ccc(C(=O)CN2CCN(c3cc(C)nc4ccccc34)CC2)cc1,i,i,i,i,i
CCn1cc(CN2CCC(n3nccc3NC(=O)CCCc3ccccc3)CC2)cn1,i,i,i,-7*,43*
CCC(C)(C)n1nnnc1C(c1ccc(C)cc1)N1CCN(C(=O)c2ccco2)CC1 (stereo not drawn),i,i,i,i,i
COc1ccc(CC(=O)NCC(c2ccc(OC)cc2)N(C)C)cc1 (stereo not drawn),i,i,i,i,216*
Cc1[nH]c(C)c(S(=O)(=O)NCC(C)c2ccccc2)c1C(=O)N1CCCCC1 (stereo not drawn),i,i,i,i,i
COc1c(C)cc(C(=O)C2CCCN(Cc3cccc4nccnc34)C2)cc1C (stereo not drawn),i,i,i,i,110*
CCN1CCN(S(=O)(=O)c2ccc(Cl)c(C(=O)Nc3nnc(C)s3)c2)CC1,i,i,i,i,50*
S=C(Nc1ccc(Oc2ccccc2)cc1)N1CCOCC1,i,i,i,i,i
CC(=O)Nc1cccc(NC(=S)Nc2cccc(Cl)c2Cl)c1,i,i,i,i,i
O=C(CCc1ccccc1)NNC(=S)NC(=O)c1ccccc1,i,i,i,i,150*
O=[N+]([O-])c1cccc(N(CC(O)CN2CCCC2)S(=O)(=O)c2ccccc2)c1 (stereo not drawn),i,i,i,-8*,i
CC1CCN(Cc2c(C(=O)N/N=C/c3cc(Br)ccc3O)nnn2-c2nonc2N)CC1,i,i,i,i,i
CC(=O)C1=C(O)C(=O)N(c2cccc(Br)c2)C1c1ccccc1Cl (stereo not drawn),i,i,i,i,i
CN(C)CCC(O)(c1ccccc1)c1ccccc1,i,i,i,i,i
CCOC(=O)C1(CC2CCCCO2)CCN(Cc2ccccc2-c2ccco2)CC1 (stereo not drawn),i,i,i,i,78*
CCn1c(=O)c(=O)n(CC)c2cc(S(=O)(=O)Nc3cc(C)ccc3C)ccc21,i,i,i,i,i
CSc1nnc2c3cc(F)ccc3n(C)c2n1,i,i,i,i,i
N#Cc1sc(=O)[nH]c1Cl,i,i,i,i,i
CC(=O)NC12CC3CC(C1)CC(C(=O)N1CCN(S(=O)(=O)c4ccc(C(C)C)cc4)CC1)(C3)C2,i,i,i,i,i
COCCN(C(=O)CSc1n[nH]c(-c2ccccc2)n1)c1c(N)n(Cc2ccccc2)c(=O)[nH]c1=O,i,i,i,i,i
COc1ccc(OC)c(-n2c(CNC3CCN(Cc4ccccc4)CC3)nc3ccccc3c2=O)c1,i,i,i,i,73*
